Measured values reported in ChEMBL document CHEMBL1124381, “Studies on angiotensin converting enzyme inhibitors. 4. Synthesis and angiotensin converting enzyme inhibitory activities of 3-acyl-1-alkyl-2-oxoimidazolidine-4-carboxylic acid derivatives” (J Med Chem, 1989).
“And” between values parts separate entries of the source, which are not always exact repeats. Equal values may be shown once.

How the values were obtained:
Rattus norvegicus [1] = species: Rattus norvegicus; assay: Change in systolic blood pressure; assay type: functional, Artery
In short: (§1)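 Male NCrj SHRs, 18-22 weeks old, about 350 g, baseline systolic pressure 180-200 mmHg, fasted 18-20 h. Drug given orally in distilled water at 1, 2, 5 or 10 mg/kg; vehicle 4 mL/kg. Systolic pressure by tail plethysmograph. Initial value, maximum, time of maximum, change and duration of significant fall recorded; mean ± SE.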

Rattus norvegicus [2] = species: Rattus norvegicus; assay: The duration time of the hypotensive effect showing statistically significant difference from initial value was determined; assay type: functional; in short: as §1
Rattus norvegicus [3] = assay: Maximum inhibitory effect on Angiotensin I induced pressor responses in anesthetized normotensive rats with 0.2 mg/Kg dose of compound given perorally; assay type: functional; details: po
In short: (§2)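 Male Wistar slc rats, 300-400 g, anesthetized, fasted 18-20 h. Drug given orally in distilled water once a constant angiotensin I pressor rise was confirmed. […] ID50 from a linear regression curve. Maximum inhibition reported.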

Rattus norvegicus [4] = assay: Maximum inhibitory effect on Angiotensin I induced pressor responses in anesthetized normotensive rats with 0.5 mg/Kg dose of compound given perorally; assay type: functional; details: po; in short: as §2
Rattus norvegicus [5] = assay: Maximum inhibitory effect on Angiotensin I induced pressor responses in anesthetized normotensive rats with 1.0 mg/Kg dose of compound given perorally; assay type: functional; details: po; in short: as §2
Rattus norvegicus [6] = species: Rattus norvegicus; assay: Inhibitory effect on Angiotensin I induced pressor responses in normotensive rats when given perorally; assay type: functional; details: po, read-out: ID50 (the source's name); in short: as §2
Rattus norvegicus [7] = assay: Initial systolic blood pressure in spontaneously hypertensive rats after administration of 10 mg/kg of compound perorally; assay type: functional, Artery; details: route oral; in short: as §1
Rattus norvegicus [8] = assay: Initial systolic blood pressure in spontaneously hypertensive rats after administration of 1 mg/kg of compound perorally; assay type: functional, Artery; details: route oral; in short: as §1
Rattus norvegicus [9] = assay: Initial systolic blood pressure in spontaneously hypertensive rats after administration of 2 mg/kg of compound perorally; assay type: functional, Artery; details: route oral; in short: as §1
Rattus norvegicus [10] = assay: Initial systolic blood pressure in spontaneously hypertensive rats after administration of 5 mg/kg of compound perorally; assay type: functional, Artery; details: route oral; in short: as §1
Rattus norvegicus [11] = assay: Maximum effect on systolic blood pressure in spontaneously hypertensive rats after administration of 10 mg/kg of compound perorally; assay type: functional, Artery; details: route oral; in short: as §1
Rattus norvegicus [12] = assay: Maximum effect on systolic blood pressure in spontaneously hypertensive rats after administration of 1 mg/kg of compound perorally; assay type: functional, Artery; details: route oral; in short: as §1
Rattus norvegicus [13] = assay: The time required for the maximal fall in blood pressure after administration of the compound; assay type: functional; in short: as §1
Rattus norvegicus [14] = assay: Maximum effect on systolic blood pressure in spontaneously hypertensive rats after administration of 2 mg/kg of compound perorally; assay type: functional, Artery; details: route oral; in short: as §1
Rattus norvegicus [15] = assay: Maximum effect on systolic blood pressure in spontaneously hypertensive rats after administration of 5 mg/kg of compound perorally; assay type: functional, Artery; details: route oral; in short: as §1
Rattus norvegicus [16] = assay: Maximum inhibitory effect on Angiotensin I induced pressor responses in anesthetized normotensive rats with 10 ug/kg dose of compound given intra venously; assay type: functional
Rattus norvegicus [17] = assay: Maximum inhibitory effect of on Angiotensin I induced pressor responses in anesthetized normotensive rats with 0.2 mg/Kg dose of compound given perorally; assay type: functional; details: po; in short: as §2
Rattus norvegicus [18] = assay: Maximum inhibitory effect of on Angiotensin I induced pressor responses in anesthetized normotensive rats with 1.0 mg/Kg dose of compound given perorally; assay type: functional; details: po; in short: as §2
Rattus norvegicus [19] = assay: Maximum inhibitory effect on Angiotensin I induced pressor responses in anesthetized normotensive rats with 10 ug/kg dose of compound given intravenously; assay type: functional; details: iv
Rattus norvegicus [20] = assay: Maximum inhibitory effect of on Angiotensin I induced pressor responses in anesthetized normotensive rats with 0.5 mg/Kg dose of compound given perorally; assay type: functional; details: po; in short: as §2
Rattus norvegicus [21] = species: Rattus norvegicus; assay: Inhibitory effect of on Angiotensin I induced pressor responses in normotensive rats when given perorally; assay type: functional; details: po, read-out: ID50 (the source's name); in short: as §2

CCOC(=O)[C@H](CCc1ccccc1)N[C@@H](C)C(=O)N1CCC[C@H]1C(=O)O
Change (Rattus norvegicus [1]): -23.3 [middle of 4 runs] | Duration (Rattus norvegicus [2]): >9 h | inhibition in vivo at 0.2 mg/kg (Rattus norvegicus [3]): 42.9% | inhibition in vivo at 0.5 mg/kg (Rattus norvegicus [4]): 50.5% | inhibition in vivo at 1 mg/kg (Rattus norvegicus [5]): 69.8% | ED50 (Rattus norvegicus [6]): 0.3 mg/kg | Systolic blood pressure (Rattus norvegicus [7]): 193.3 mmHg | Systolic blood pressure (Rattus norvegicus [8]): 190.8 mmHg | Systolic blood pressure (Rattus norvegicus [9]): 192.9 mmHg | Systolic blood pressure (Rattus norvegicus [10]): 190 mmHg | Systolic blood pressure (Rattus norvegicus [11]): 165 mmHg | Systolic blood pressure (Rattus norvegicus [12]): 178.3 mmHg | Time (Rattus norvegicus [13]): 3 h and 6 h | Systolic blood pressure (Rattus norvegicus [14]): 168.6 mmHg | Systolic blood pressure (Rattus norvegicus [15]): 166.7 mmHg

C[C@H](N[C@@H](CCc1ccccc1)C(=O)O)C(=O)N1C(=O)N(Cc2ccccc2)C[C@H]1C(=O)O
inhibition in vivo at 0.01 mg/kg (Rattus norvegicus [16]): 39%

C[C@H](N[C@@H](CCc1ccccc1)C(=O)O)C(=O)N1C(=O)N(C)C[C@H]1C(=O)O
inhibition in vivo at 0.01 mg/kg (Rattus norvegicus [16]): 62.4% | inhibition in vivo at 0.2 mg/kg (Rattus norvegicus [17]): -7.2% | inhibition in vivo at 1 mg/kg (Rattus norvegicus [18]): 26.3%

C[C@H](N[C@@H](CCc1ccccc1)C(=O)O)C(=O)N1CCC[C@H]1C(=O)O [ENALAPRILAT ANHYDROUS]
inhibition in vivo at 0.01 mg/kg (Rattus norvegicus [19]): 54.5%

CCCCCCCC[C@H](N[C@@H](C)C(=O)N1C(=O)N(Cc2ccccc2)C[C@H]1C(=O)O)C(=O)O
inhibition in vivo at 0.01 mg/kg (Rattus norvegicus [16]): 41%

CCCCCCCC[C@H](N[C@@H](C)C(=O)N1C(=O)N(C)C[C@H]1C(=O)O)C(=O)OCC
inhibition in vivo at 1 mg/kg (Rattus norvegicus [18]): 56.2%

CCCCCCCC[C@H](N[C@@H](C)C(=O)N1C(=O)N(C)C[C@H]1C(=O)O)C(=O)O
inhibition in vivo at 0.01 mg/kg (Rattus norvegicus [16]): 53.4% | inhibition in vivo at 1 mg/kg (Rattus norvegicus [18]): 18.4%

CCOC(=O)[C@H](CCc1ccccc1)N[C@@H](C)C(=O)N1C(=O)N(C)C[C@H]1C(=O)O
Change (Rattus norvegicus [1]): -25 [middle of 4 runs] | Duration (Rattus norvegicus [2]): >9 h | inhibition in vivo at 0.2 mg/kg (Rattus norvegicus [17]): 52% | inhibition in vivo at 0.5 mg/kg (Rattus norvegicus [20]): 62.7% | Systolic blood pressure (Rattus norvegicus [7]): 192 mmHg | Systolic blood pressure (Rattus norvegicus [8]; 1 mg/kg): 190 mmHg and 190.8 mmHg | Systolic blood pressure (Rattus norvegicus [9]; 2 mg/kg): 165.8 mmHg and 192.5 mmHg | Systolic blood pressure (Rattus norvegicus [10]; 5 mg/kg): 191.4 mmHg and 164.3 mmHg | Time (Rattus norvegicus [13]): 3 h and 6 h | ED50 (Rattus norvegicus [21]): 0.24 mg/kg
